Measurements reported in article PMC10521327 (Journal of the American Chemical Society, 2023).
Like-named read-outs stand apart in the source and are kept apart here. One block for each compound: values may come before it.

What was measured:
A2780 (Ovary) = experiment: Resazurin antiproliferative assay, 72 h; assay type: cell-based; details: read-out: IC50 A2780 (Ovary)
Outline: (§1)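 Cells were incubated with test compound for 72 h. Viability was read by the fluorescence-based resazurin assay (reduction to resorufin), chosen because formazan absorbance (400–800 nm) interferes with colorimetric probes. IC50 values were derived for each line. The panel was cancer lines plus MRC-5 normal lung fibroblasts.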

MDA-MB-231 (Breast) = experiment: Resazurin antiproliferative assay, 72 h; assay type: cell-based; details: read-out: IC50 MDA-MB-231 (Breast)
Outline: as §1

Caco-2 (Colon) = experiment: Resazurin antiproliferative assay, 72 h; assay type: cell-based; details: read-out: IC50 Caco-2 (Colon)
Outline: as §1

A549 (Lung) = experiment: Resazurin antiproliferative assay, 72 h; assay type: cell-based; details: read-out: IC50 A549 (Lung)
Outline: as §1

MRC-5 (Normal lung) = experiment: Resazurin antiproliferative assay, 72 h; assay type: cell-based; details: read-out: IC50 MRC-5 (Normal lung), mean ± SDM, n=3
Outline: as §1

[1] = system: tested cancer cell lines (A2780, MDA-MB-231, Caco-2, A549); experiment: Resazurin antiproliferative assay, summary over the cancer cell panel; assay type: cell-based; details: 72 h, read-out: IC50 range in the tested cancer cell lines
Outline: as §1

[2] = In vitro calcein competition for Fe; details: 50 mM HEPES buffer pH 7.4 and MeOH 3:1 v/v
Outline: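 Cell-free competition: calcein was quenched with Fe(II) (1.0 equiv) in 50 mM HEPES pH 7.4/MeOH (3:1 v/v). Test compound was then added, and recovery of calcein fluorescence was taken as displacement of iron from the probe.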

[3] = system: A2780 ovarian cancer cells; experiment: Cell cycle distribution by flow cytometry; assay type: cell-based; details: A2780, 40 μM, 24 h
Outline: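 A2780 cells were treated with test compound at 40 μM for 24 h, then analysed by flow cytometry for cell-cycle phase distribution. Triplicate experiments; mean ± standard deviation; t-tests against DMSO vehicle only.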

[4] = system: A2780 ovarian cancer cells; experiment: Apoptotic cell death by flow cytometry; assay type: cell-based; details: A2780, 40 μM, 48 h
Outline: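 A2780 ovarian cancer cells were exposed to test compound (40 μM) for 48 h. Flow cytometry then scored the fractions of cells in early and late apoptosis. Runs were in triplicate, reported as mean ± standard deviation, with t-tests against DMSO vehicle.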

[5] = system: A2780 ovarian cancer cells; experiment: Intracellular calcein assay; assay type: cell-based; details: A2780, 40 μM, 24 h
Outline: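 Calcein-AM delivered calcein to the cytosol, where it is partly quenched by labile iron. Cells were incubated with test compound (40 μM), and the rise in calcein fluorescence was measured against DMSO vehicle. A2780 cells were sampled after 1, 3 and 24 h. Triplicate; mean ± standard deviation; t-tests.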

[6] = system: MRC-5 normal lung fibroblasts; experiment: Intracellular calcein assay; assay type: cell-based; details: MRC-5, 40 μM, 24 h
[7] = system: transferrin receptor 1 (TfR1); experiment: Western blot of TfR1 expression in A2780 cells; assay type: cell-based; details: A2780, 40 μM, 24 h
Outline: (§2)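 Cells were treated with test compound for 24 h; A2780 cells were treated at 40 μM. Lysates were analysed by Western blot for TfR1 and ferritin heavy chain, with β-actin as loading control. n=4; t-tests against DMSO vehicle. Ferric ammonium citrate supplementation served as an iron-replete comparison in A2780.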

[8] = system: ferritin heavy chain (ferritin H); experiment: Western blot of ferritin H expression in A2780 cells; assay type: cell-based; details: A2780, 40 μM, 24 h
Outline: as §2

[9] = system: transferrin receptor 1 (TfR1); experiment: Western blot of TfR1 expression in MRC-5 cells; assay type: cell-based; details: MRC-5, 24 h
Outline: as §2

[10] = system: ferritin heavy chain (ferritin H); experiment: Western blot of ferritin H expression in MRC-5 cells; assay type: cell-based; details: MRC-5, 24 h
Outline: as §2

A2780 cells = assay type: cell-based; details: A2780, 40 μM, 48 h, FAC (50 μM) or holo-Tf (50 μM)
[11] = Distribution coefficient by shake-flask method; assay type: physicochemical; details: octanol and PBS (pH 7.4), HPLC
[12] = Stability / reduction kinetics in fetal bovine serum by HPLC; assay type: in vitro ADME
[13] = resazurin assay, 72 h, mean ± SDM, n=3

IC50 (A2780 (Ovary); Homo sapiens, A2780, 72 h): 15 ± 1 µM
IC50 (MDA-MB-231 (Breast); Homo sapiens, MDA-MB-231, 72 h): 17 ± 1 µM
IC50 (Caco-2 (Colon); Homo sapiens, Caco-2, 72 h): 67 ± 2 µM
IC50 (A549 (Lung); Homo sapiens, A549, 72 h): 21 ± 3 µM
IC50 [1]: 15 to 67 µM
Restoration of calcein fluorescence (displacement of Fe(II) from calcein) [2]: fully restore its initial fluorescence
Compound: O=C(O)c1ccc(-n2nc(-c3ccccc3O)nc2-c2ccccc2O)cc1 [DFX, deferasirox]
IC50 (MRC-5 (Normal lung)): 220 ± 20 µM
Effect on cell cycle distribution [3]: S-phase arrest
Cells in late apoptosis [4]: 42%
Increase of calcein fluorescence [5]: ~ 54%
Increase of calcein fluorescence [6]: ~ 34%
TfR1 expression level [7]: increase of TfR1 expression
Ferritin H expression level [8]: degradation of ferritin
TfR1 expression level [9]: maintained similar effects, albeit less pronounced
Ferritin H expression level [10]: maintained similar effects, albeit less pronounced
Effect of iron supplementation on cytotoxicity (A2780 cells): could be rescued by iron supplementation

Log Do/pH7.4 [11]: 0.1
Half-life t1/2 in serum [12]: > 24 h
Stability (serum, 24 h), remaining ([12]; 24 h): 58%
IC50 (A2780 (Ovary); [13]): 45 ± 9 µM
IC50 (MDA-MB-231 (Breast); [13]): 48 ± 7 µM
IC50 (Caco-2 (Colon); [13]): 92 ± 7 µM
IC50 (A549 (Lung); [13]): 44 ± 9 µM
Compound: Cc1nc(-[n+]2nc(-c3ccccc3)nn2-c2ccccc2)sc1C.[Br-] [MTT]
IC50 (MRC-5 (Normal lung)): 32 ± 5 µM

Restoration of calcein fluorescence (displacement of Fe(II) from calcein) [2]: fail to displace calcein-bound iron(II)
Compound: O=C(O)CC(O)(CC(=O)O)C(=O)O [citric acid]

Compound: ferric ammonium citrate [FAC]
TfR1 expression level [7]: decrease of TfR1
Ferritin H expression level [8]: increase of ferritin H levels
TfR1 expression level [9]: maintained similar effects, albeit less pronounced
Ferritin H expression level [10]: maintained similar effects, albeit less pronounced
